Measured values: ChEMBL document CHEMBL1140741, “Discovery of 4-aryl-4H-chromenes as a new series of apoptosis inducers using a cell- and caspase-based high throughput screening assay. 4. Structure-activity relationships of N-alkyl substituted pyrrole fused at the 7,8-positions” (J Med Chem, 2008)
Activity calls are given as the source filed them. The rule behind the calls is not given here.

Experiments:
[1] = system: T47D; assay: Induction of apoptosis in human T47D cells assessed as caspase activation after 24 hrs by HTS assay; format: functional, cell-based
Procedure, shortened: (§1)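 Proprietary cell- and caspase-based HTS assay in ATCC-sourced cells; EC50 values given as mean ± SEM of three or more experiments.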

[2] = system: HCT-116; assay: Induction of apoptosis in human HCT116 cells assessed as caspase activation after 24 hrs by HTS assay; format: functional, cell-based; conditions: HCT-116, 24 h; procedure, shortened: as §1
[3] = system: SNU-398; assay: Induction of apoptosis in human SNU398 cells assessed as caspase activation after 24 hrs by HTS assay; format: functional, cell-based; conditions: SNU-398, 24 h; procedure, shortened: as §1
[4] = system: T47D; assay: Growth inhibition of human T47D cells after 48 hrs; format: functional
Procedure, shortened: (§2)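 Cells (ATCC-sourced) exposed to compound for 48 h at 37 °C; CellTiter-Glo reagent added, mixed by agitation, incubated 10–15 min at room temperature, luminescence read. GI50 taken as concentration giving 50% inhibition of cell growth.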

[5] = system: HCT-116; assay: Growth inhibition of human HCT116 cells after 48 hrs; format: functional; conditions: HCT-116, 48 h; procedure, shortened: as §2
[6] = system: SNU-398; assay: Growth inhibition of human SNU398 cells after 48 hrs; format: functional; conditions: SNU-398, 48 h; procedure, shortened: as §2
[7] = Inhibition of tubulin polymerization
[8] = system: MCF7; assay: Cell cycle arrest in human MCF7 cells by accumulation at G2/M phase; format: functional, cell-based

Compound | EC50 [1] [nM] | EC50 [2] [nM] | EC50 [3] [nM] | GI50 [4] [nM] | GI50 [5] [nM] | GI50 [6] [nM] | IC50 [7] [nM] | Activity [8]
CCn1ccc2c3c(ccc21)C(c1cc(Br)c(OC)c(OC)c1)C(C#N)=C(N)O3 (stereo not given) | 39 | 44 | 25 | – | – | – | – | –
COc1cc2c(c(OC)c1OC)-c1ccc(OC)c(=O)cc1[C@@H](NC(C)=O)CC2 [COLCHICINE] | – | 15 | 4 | 7 | – | – | – | –
COc1cc(C2C(C#N)=C(N)Oc3c2ccc2ccn(C)c32)cc(Br)c1OC (stereo not given) | 150 | 170 | 130 | – | – | – | – | –
CC(=O)O[C@H]1C(=O)[C@@]2(C)[C@H]([C@H](OC(=O)c3ccccc3)[C@]3(O)C[C@H](OC(=O)[C@H](O)[C@@H](NC(=O)c4ccccc4)c4ccccc4)C(C)=C1C3(C)C)[C@]1(OC(C)=O)CO[C@@H]1C[C@@H]2O [PACLITAXEL] | 36 | 24 | 11 | – | – | – | – | –
COc1cc(C2C(C#N)=C(N)Oc3c2ccc2cc[nH]c32)cc(Br)c1OC (stereo not given) | 16 | 69 | 86 | – | – | – | – | –
COc1cccc(C2C(C#N)=C(N)Oc3c2ccc2c3ccn2C)c1 (stereo not given) | 6 | 7 | 5 | – | – | – | – | –
COc1cc(C2C(C#N)=C(N)Oc3c2ccc2[nH]ccc32)cc(Br)c1OC (stereo not given) | 5 | 14 | 15 | 8 | 20 | 14 | – | –
COc1cc(C2C(C#N)=C(N)Oc3c2ccc2c3ccn2C)cc2c1OCO2 (stereo not given) | 17 | 15 | 12 | – | – | – | – | –
COc1cc(OC)cc(C2C(C#N)=C(N)Oc3c2ccc2c3ccn2C)c1 (stereo not given) | 5 | 6 | 3 | – | – | – | – | –
COc1cc(C2C(C#N)=C(N)Oc3c2ccc2c3ccn2CO)cc(Br)c1OC (stereo not given) | 3 | 3 | 2 | 2 | 4 | 1 | – | –
CC[C@]1(O)C[C@H]2CN(CCc3c([nH]c4ccccc34)[C@@](C(=O)OC)(c3cc4c(cc3OC)N(C=O)[C@H]3[C@@](O)(C(=O)OC)[C@H](OC(C)=O)[C@]5(CC)C=CCN6CC[C@]43[C@@H]65)C2)C1 [VINCRISTINE] | 43 | 58 | 12 | – | – | – | – | –
COc1cc(C2C(C#N)=C(N)Oc3c2ccc2c3ccn2C)cc(OC)c1OC (stereo not given) | 4 | 6 | 3 | – | – | – | – | –
COc1cncc(C2C(C#N)=C(N)Oc3c2ccc2c3ccn2C)c1 (stereo not given) | 3 | 3 | 3 | – | – | – | – | –
COc1cc(C2C(C#N)=C(N)Oc3c2ccc2c3ncn2C)cc(Br)c1OC (stereo not given) | 4 | 5 | 3 | – | – | – | – | –
Cc1cncc(C2C(C#N)=C(N)Oc3c2ccc2c3ccn2C)c1 (stereo not given) | 3 | 3 | 2 | 8 | 3 | 2 | – | –
COc1cc(C2C(C#N)=C(N)Oc3c2ccc2c3ccn2C)cc(Br)c1OC (stereo not given) | 2 | 3 | 2 | 0.3 | 1.4 | 0.2 | 900 | Active
COc1cc(C2C(C#N)=C(N)Oc3c2ccc2[nH]c(C)cc32)cc(Br)c1OC (stereo not given) | 30 | 54 | 27 | – | – | – | – | –
COc1cc(C2C(C#N)=C(N)Oc3c2ccc2c3CCN2C)cc(Br)c1OC (stereo not given) | 2 | 4 | 1 | 7 | 4 | 1 | – | –
CC[C@]1(O)C[C@@H]2CN(CCc3c([nH]c4ccccc34)[C@@](C(=O)OC)(c3cc4c(cc3OC)N(C)[C@H]3[C@@](O)(C(=O)OC)[C@H](OC(C)=O)[C@]5(CC)C=CCN6CC[C@]43[C@@H]65)C2)C1 [VINBLASTINE] | 43 | 44 | 38 | 7 | – | – | – | –
